# Assay results reported in ChEMBL document CHEMBL1275425, “Mechanism of inhibition of human immunodeficiency virus type 1 reverse transcriptase by a stavudine analogue, 4'-ethynyl stavudine triphosphate” (Antimicrob Agents Chemother, 2008).
# What was measured:
# [1] = biological target: T1, Human immunodeficiency virus type 1 reverse transcriptase (Human immunodeficiency virus 1, UniProt Q72547, M184V); test: Inhibition of DNA-dependent DNA polymerase activity of HIV 1 reverse transcriptase M184V mutant assessed as incorporation of d4TMP by burst assay using DNA/DNA Primer/Template combination
# [2] = biological target: T2, Human immunodeficiency virus type 1 reverse transcriptase (Human immunodeficiency virus 1, UniProt Q72547); test: Inhibition of DNA-dependent DNA polymerase activity of HIV 1 reverse transcriptase assessed as incorporation of d4TMP by burst assay using DNA/DNA Primer/Template combination
# [3] = biological target: T2, Human immunodeficiency virus type 1 reverse transcriptase; test: Inhibition of RNA-dependent DNA polymerase activity of HIV 1 reverse transcriptase assessed as incorporation of d4TMP by burst assay using RNA/DNA Primer/Template combination
# [4] = biological target: T1, Human immunodeficiency virus type 1 reverse transcriptase; test: Inhibition of RNA-dependent DNA polymerase activity of HIV 1 reverse transcriptase M184V mutant assessed as incorporation of d4TMP by burst assay using RNA/DNA Primer/Template combination
# [5] = biological target: T1, Human immunodeficiency virus type 1 reverse transcriptase; test: Inhibition of DNA-dependent DNA polymerase activity of HIV 1 reverse transcriptase M184V mutant assessed as incorporation of dTMP by burst assay using DNA/DNA Primer/Template combination
# Outline: (§1)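 Pre-steady-state burst assay by rapid chemical quench at 25°C. Wild-type or M184V HIV-1 RT was preincubated with 5′-32P-labelled primer annealed to a DNA or RNA template. Final conditions were 100 nM enzyme, 300 nM P/T, and 1 mM nucleotide in 50 mM Tris-HCl pH 7.8 with 50 mM NaCl and MgSO4. Reactions were quenched with EDTA and products resolved by urea-PAGE with phosphorimaging. Data were fitted to the burst equation to give amplitude, kob and kss.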
# [6] = biological target: Human immunodeficiency virus type 1 reverse transcriptase (Human immunodeficiency virus 1) (UniProt Q72547); test: Ratio of Kpol/Kd for RNA-dependent DNA polymerase activity of HIV 1 reverse transcriptase assessed as incorporation of dTMP by burst assay using RNA/DNA Primer/Template combination
# Outline: (§2)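 Single-turnover rapid-quench assay at 25°C, Tris-HCl pH 7.8 and NaCl. Enzyme (250 nM wild-type or M184V RT) was in excess over 5′-32P-labelled DNA/DNA or DNA/RNA P/T (50 nM), with the nucleotide triphosphate concentration varied. First-phase observed rates were fitted to kobs = kpol[S]/(Kd + [S]) to obtain Kd and kpol. Incorporation efficiency was taken as kpol/Kd.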
# [7] = system: Human immunodeficiency virus type 1 reverse transcriptase (Human immunodeficiency virus 1), Q72547 [M184V]; test: Activity of RNA-dependent DNA polymerase activity of HIV 1 reverse transcriptase M184V mutant assessed as incorporation of dTMP by burst assay using RNA/DNA Primer/Template combination; outline: as §1
# [8] = biological target: Human immunodeficiency virus type 1 reverse transcriptase (Human immunodeficiency virus 1) (UniProt Q72547); test: Activity of DNA-dependent DNA polymerase activity of HIV 1 reverse transcriptase assessed as incorporation of dTMP by burst assay using DNA/DNA Primer/Template combination
# Outline: (§3)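 Purified HIV-1 RT (wild type or M184V built by site-directed mutagenesis) was preincubated with a 5′-32P-labeled primer annealed to a DNA or RNA template. It was rapidly mixed in a quench-flow at 25°C in 50 mM Tris-HCl pH 7.8 with 50 mM NaCl and MgSO4. Final: 300 nM P/T, 100 nM enzyme, 1 mM nucleotide. Reactions were EDTA-quenched at set times, run on urea-PAGE and phosphorimaged, then fitted to the burst equation.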
# [9] = biological target: T2, Human immunodeficiency virus type 1 reverse transcriptase; test: Inhibition of RNA-dependent DNA polymerase activity of HIV 1 reverse transcriptase assessed as incorporation of dTMP by burst assay using RNA/DNA Primer/Template combination; outline: as §1
# [10] = biological target: Human immunodeficiency virus type 1 reverse transcriptase (Human immunodeficiency virus 1) (UniProt Q72547); test: Activity of RNA-dependent DNA polymerase activity of HIV 1 reverse transcriptase assessed as incorporation of dTMP by burst assay using RNA/DNA Primer/Template combination; outline: as §3
# [11] = biological target: Human immunodeficiency virus type 1 reverse transcriptase (Human immunodeficiency virus 1) (UniProt Q72547); test: Ratio of Kpol/Kd for DNA-dependent DNA polymerase activity of HIV 1 reverse transcriptase assessed as incorporation of dTMP by burst assay using DNA/DNA Primer/Template combination; outline: as §2
# [12] = biological target: T2, Human immunodeficiency virus type 1 reverse transcriptase; test: Inhibition of DNA-dependent DNA polymerase activity of HIV 1 reverse transcriptase assessed as incorporation of dTMP by burst assay using DNA/DNA Primer/Template combination; outline: as §1
# [13] = system: Human immunodeficiency virus type 1 reverse transcriptase (Human immunodeficiency virus 1), Q72547 [M184V]; test: Activity of DNA-dependent DNA polymerase activity of HIV 1 reverse transcriptase M184V mutant assessed as incorporation of dTMP by burst assay using DNA/DNA Primer/Template combination; outline: as §3
# [14] = biological target: T1, Human immunodeficiency virus type 1 reverse transcriptase; test: Inhibition of RNA-dependent DNA polymerase activity of HIV 1 reverse transcriptase M184V mutant assessed as incorporation of dTMP by burst assay using RNA/DNA Primer/Template combination; outline: as §1
# [15] = system: Human immunodeficiency virus type 1 reverse transcriptase (Human immunodeficiency virus 1), Q72547 [M184V]; test: Ratio of Kpol/Kd for DNA-dependent DNA polymerase activity of HIV 1 reverse transcriptase M184V mutant assessed as incorporation of dTMP by burst assay using DNA/DNA Primer/Template combination; outline: as §2
# [16] = system: Human immunodeficiency virus type 1 reverse transcriptase (Human immunodeficiency virus 1), Q72547 [M184V]; test: Ratio of Kpol/Kd for RNA-dependent DNA polymerase activity of HIV 1 reverse transcriptase M184V mutant assessed as incorporation of dTMP by burst assay using RNA/DNA Primer/Template combination; outline: as §2
# [17] = system: Human immunodeficiency virus type 1 reverse transcriptase (Human immunodeficiency virus 1), Q72547 [M184V]; test: (§4) Selectivity index, ratio of Kpol/Kd for RNA-dependent DNA polymerase activity of HIV 1 reverse transcriptase M184V mutant assessed as incorporation of dTMP to Kpol/Kd for RNA-dependent DNA polymerase activity of HIV 1 reverse transcriptase reverse transcriptase M184V mutant assessed as incorporation of Ed4TMP
# Outline: (§5)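 Selectivity factor: the single-turnover incorporation efficiency (kpol/Kd) for dTTP divided by that for the analogue triphosphate. Both used the same RT (wild type or M184V) and the same primer/template, DNA/DNA or DNA/RNA. Kd and kpol came from hyperbolic fits of first-phase rates against nucleotide concentration, with 250 nM RT over 50 nM labeled P/T at 25°C.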
# [18] = biological target: T2, Human immunodeficiency virus type 1 reverse transcriptase; test: Inhibition of RNA-dependent DNA polymerase activity of HIV 1 reverse transcriptase assessed as incorporation of 4-EdTMP by burst assay using RNA/DNA Primer/Template combination
# Outline: (§6)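 Rapid chemical quench-flow at 25°C in 50 mM Tris-HCl pH 7.8, 50 mM NaCl. Wt or M184V HIV-1 RT (100 nM final) was preincubated with 5′-32P-labelled primer/template (300 nM final; DNA/DNA or DNA/RNA). It was mixed with buffer containing 20 mM MgSO4 (pre-mixing) and 2 mM nucleotide triphosphate (pre-mixing). Reactions were quenched at set times with 0.5 M EDTA and products resolved by urea-PAGE with phosphorimaging. Data were fitted to the burst equation.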
# [19] = biological target: T1, Human immunodeficiency virus type 1 reverse transcriptase; test: Inhibition of RNA-dependent DNA polymerase activity of HIV 1 reverse transcriptase M184V mutant assessed as incorporation of 4-EdTMP by single-turnover assay using RNA/DNA Primer/Template combination
# [20] = system: Human immunodeficiency virus type 1 reverse transcriptase (Human immunodeficiency virus 1), Q72547 [M184V]; test: Ratio of Kpol/Kd for DNA-dependent DNA polymerase activity of HIV 1 reverse transcriptase M184V mutant assessed as incorporation of 4-EdTMP by burst assay using DNA/DNA Primer/Template combination
# Outline: (§7)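 Single-turnover rapid-quench at 25°C in Tris-HCl pH 7.8/NaCl/MgSO4 buffer, with enzyme in excess: 250 nM wild-type or M184V RT and 50 nM 5′-32P-labeled DNA/DNA or DNA/RNA primer/template. The incoming nucleotide concentration was varied. Products were resolved by urea-PAGE and phosphorimaged. First-phase rates were fitted to kobs = kpol[S]/(Kd+[S]), and efficiency was taken as kpol/Kd.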
# [21] = biological target: T1, Human immunodeficiency virus type 1 reverse transcriptase; test: Inhibition of DNA-dependent DNA polymerase activity of HIV 1 reverse transcriptase M184V mutant assessed as incorporation of 4-EdTMP by burst assay using DNA/DNA Primer/Template combination
# [22] = biological target: Human immunodeficiency virus type 1 reverse transcriptase (Human immunodeficiency virus 1) (UniProt Q72547); test: Activity of RNA-dependent DNA polymerase activity of HIV 1 reverse transcriptase assessed as incorporation of 4-EdTMP by burst assay using RNA/DNA Primer/Template combination; outline: as §3
# [23] = biological target: Human immunodeficiency virus type 1 reverse transcriptase (Human immunodeficiency virus 1) (UniProt Q72547); test: Selectivity index, ratio of Kpol/Kd for DNA-dependent DNA polymerase activity of HIV 1 reverse transcriptase assessed as incorporation of dTMP to Kpol/Kd for DNA-dependent DNA polymerase activity of HIV 1 reverse transcriptase reverse transcriptase assessed as incorporation of Ed4TMP; outline: as §5
# [24] = system: Human immunodeficiency virus type 1 reverse transcriptase (Human immunodeficiency virus 1), Q72547 [M184V]; test: as §4, with “DNA-dependent” for “RNA-dependent”; outline: as §5
# [25] = biological target: Human immunodeficiency virus type 1 reverse transcriptase (Human immunodeficiency virus 1) (UniProt Q72547); test: Ratio of Kpol/Kd for DNA-dependent DNA polymerase activity of HIV 1 reverse transcriptase assessed as incorporation of 4-EdTMP by burst assay using DNA/DNA Primer/Template combination; outline: as §7
# [26] = biological target: T2, Human immunodeficiency virus type 1 reverse transcriptase; test: Inhibition of DNA-dependent DNA polymerase activity of HIV 1 reverse transcriptase assessed as incorporation of 4-EdTMP by burst assay using DNA/DNA Primer/Template combination; outline: as §6
# [27] = system: Human immunodeficiency virus type 1 reverse transcriptase (Human immunodeficiency virus 1), Q72547 [M184V]; test: Activity of RNA-dependent DNA polymerase activity of HIV 1 reverse transcriptase M184V mutant assessed as incorporation of 4-EdTMP by burst assay using RNA/DNA Primer/Template combination; outline: as §3
# [28] = biological target: Human immunodeficiency virus type 1 reverse transcriptase (Human immunodeficiency virus 1) (UniProt Q72547); test: Selectivity index, ratio of Kpol/Kd for RNA-dependent DNA polymerase activity of HIV 1 reverse transcriptase assessed as incorporation of dTMP to Kpol/Kd for RNA-dependent DNA polymerase activity of HIV 1 reverse transcriptase reverse transcriptase assessed as incorporation of Ed4TMP; outline: as §5
# [29] = system: Human immunodeficiency virus type 1 reverse transcriptase (Human immunodeficiency virus 1), Q72547 [M184V]; test: Activity of DNA-dependent DNA polymerase activity of HIV 1 reverse transcriptase M184V mutant assessed as incorporation of 4-EdTMP by burst assay using DNA/DNA Primer/Template combination; outline: as §3
# [30] = biological target: Human immunodeficiency virus type 1 reverse transcriptase (Human immunodeficiency virus 1) (UniProt Q72547); test: Activity of DNA-dependent DNA polymerase activity of HIV 1 reverse transcriptase assessed as incorporation of 4-EdTMP by burst assay using DNA/DNA Primer/Template combination; outline: as §3
# [31] = biological target: Human immunodeficiency virus type 1 reverse transcriptase (Human immunodeficiency virus 1) (UniProt Q72547); test: Ratio of Kpol/Kd for RNA-dependent DNA polymerase activity of HIV 1 reverse transcriptase assessed as incorporation of 4-EdTMP by burst assay using RNA/DNA Primer/Template combination; outline: as §7
# [32] = system: Human immunodeficiency virus type 1 reverse transcriptase (Human immunodeficiency virus 1), Q72547 [M184V]; test: Ratio of Kpol/Kd for RNA-dependent DNA polymerase activity of HIV 1 reverse transcriptase M184V mutant assessed as incorporation of 4-EdTMP by burst assay using RNA/DNA Primer/Template combination; outline: as §7
structure (smiles),measurement,setting,value
Cc1cn([C@H]2C=C[C@@H](COP(=O)(O)OP(=O)(O)OP(=O)(O)O)O2)c(=O)[nH]c1=O [STAVUDINE TRIPHOSPHATE],Kd,[1],605 µM
same,Kd,[2],48 µM
same,Kd,[3],40.8 µM
same,Kd,[4],232 µM
Cc1cn([C@H]2C[C@H](O)[C@@H](COP(=O)(O)OP(=O)(O)OP(=O)(O)O)O2)c(=O)[nH]c1=O [DEOXYTHYMIDINE_TRIPHOSPHATE],Kd,[5],73.2 µM
same,Ratio,[6],0.97 µM⁻¹ s⁻¹
same,Activity,[7],41.7 s⁻¹
same,Activity,[8],22.6 s⁻¹
same,Kd,[9],67.1 µM
same,Activity,[10],65 s⁻¹
same,Ratio,[11],1.47 µM⁻¹ s⁻¹
same,Kd,[12],15.4 µM
same,Activity,[13],22.4 s⁻¹
same,Kd,[14],144 µM
same,Ratio,[15],0.31 µM⁻¹ s⁻¹
same,Ratio,[16],0.29 µM⁻¹ s⁻¹
C#C[C@@]1(COP(=O)(O)OP(=O)(O)OP(=O)(O)O)C=C[C@H](n2cc(C)c(=O)[nH]c2=O)O1,Ratio,[17],1.3
same,Kd,[18],11.4 µM
same,Kd,[19],43.4 µM
same,Ratio,[20],0.11 µM⁻¹ s⁻¹
same,Kd,[21],168 µM
same,Activity,[22],11.7 s⁻¹
same,Ratio,[23],1.9
same,Ratio,[24],2.8
same,Ratio,[25],0.77 µM⁻¹ s⁻¹
same,Kd,[26],15.8 µM
same,Activity,[27],9.7 s⁻¹
same,Ratio,[28],0.97
same,Activity,[29],18.9 s⁻¹
same,Activity,[30],12.1 s⁻¹
same,Ratio,[31],1 µM⁻¹ s⁻¹
same,Ratio,[32],0.22 µM⁻¹ s⁻¹
